Screening data deposited in PubChem by several laboratories.
Lipid droplet – inhibitors of hepatocyte lipid droplet formation, primary screen, imaging, high-throughput imaging, BODIPY stain. AID 1656, 2009. 0.4% of 240,000 active. AML12 mouse hepatocytes, oleate lipid droplets. inhibition, % at 6.5 µM;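 active = lipid droplet intensity inhibited by at least 50%, with more than 500 cells counted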
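material = mouse AML12 hepatocyte cell line, fixed after treatment | also added = 100 µM oleic acid challenge | doses = compound at 6.5 µM only | schedule = overnight exposure | technique = Image-based BODIPY and DAPI two-channel analysis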
CHOP inhibitor – inhibitors of CHOP promoter induction, primary screen, cell-based, unfolded protein response, luciferase reporter | CHO-K1 CHOP-promoter luciferase, tunicamycin-induced, 15-18 h | inhibition, % at 10 µM | 3.8% of 220,000 active;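 active = compounds that reduced the stress-induced luciferase reporter signal by more than about 70% of percent inhibition, limit read from the data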
ANO1 block – TMEM16A chloride channel inhibitors, primary screen, cell-based, HTS. Anoctamin-1 (Mus musculus), Q8BHY3. HEK293 TMEM16A/YFP iodide influx fluorescence, ionomycin. normalized B-score (activity score, 25-100; higher = stronger inhibition) at 10 µM. 1.2% of 310,000 active. AID 588511, 2011;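 active = ratio plate-corrected score three or more library SD toward inhibition, starting fluorescence score within five deviations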;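 also: score derived from kinetic fluorescence span divided by baseline fluorescence per well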
Target sequence (Q8BHY3 whole entry, looked up): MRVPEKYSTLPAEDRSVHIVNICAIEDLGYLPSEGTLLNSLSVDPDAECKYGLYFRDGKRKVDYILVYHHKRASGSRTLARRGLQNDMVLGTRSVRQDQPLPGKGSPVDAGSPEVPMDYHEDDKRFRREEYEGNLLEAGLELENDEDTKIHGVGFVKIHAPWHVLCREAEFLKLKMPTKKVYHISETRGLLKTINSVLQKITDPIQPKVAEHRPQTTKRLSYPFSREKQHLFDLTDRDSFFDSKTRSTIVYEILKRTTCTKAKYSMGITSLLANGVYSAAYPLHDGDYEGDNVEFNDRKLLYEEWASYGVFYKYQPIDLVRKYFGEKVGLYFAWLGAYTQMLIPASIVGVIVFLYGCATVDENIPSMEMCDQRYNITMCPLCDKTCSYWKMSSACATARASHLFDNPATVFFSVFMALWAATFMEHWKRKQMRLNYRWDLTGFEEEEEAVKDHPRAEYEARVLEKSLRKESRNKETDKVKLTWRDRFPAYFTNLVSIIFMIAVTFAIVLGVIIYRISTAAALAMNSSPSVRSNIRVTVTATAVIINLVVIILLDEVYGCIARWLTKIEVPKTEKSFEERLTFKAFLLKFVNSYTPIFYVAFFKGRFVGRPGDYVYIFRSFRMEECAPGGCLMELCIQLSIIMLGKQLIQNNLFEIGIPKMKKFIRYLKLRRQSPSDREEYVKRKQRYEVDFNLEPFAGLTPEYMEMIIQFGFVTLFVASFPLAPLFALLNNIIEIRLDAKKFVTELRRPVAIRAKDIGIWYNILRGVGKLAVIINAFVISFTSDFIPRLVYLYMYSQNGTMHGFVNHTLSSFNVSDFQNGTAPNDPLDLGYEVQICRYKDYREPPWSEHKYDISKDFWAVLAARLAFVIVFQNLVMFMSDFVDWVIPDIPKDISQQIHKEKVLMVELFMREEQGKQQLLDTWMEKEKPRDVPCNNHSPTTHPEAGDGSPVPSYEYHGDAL
UPR CHOP act – activators of apoptotic CHOP UPR arm, primary screen, cell-based, CHO-CHOP luciferase reporter, luminescence, uHTS; UPR activation; percent of tunicamycin response over DMSO baseline; activation, % at 10 µM; AID 449763, 2010; 0.34% of 330,000 active;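 active = at 10 µM dose, activation of 40% or more, normalized to positive control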
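Test system: CHO-CHOP cells, stable luciferase reporter of PERK-eIF2a-CHOP signalling | Quantity: 500 CHO-CHOP cells per well | Buffer or medium: F12 plus 10% serum | Compound dosing: 10 µM single point, 0.5% DMSO | Schedule: 6 h compound treatment, 37 °C | Signal: Luciferase luminescence | Control set: Tunicamycin high control, DMSO low control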
XBP1 UPR activ – activators of adaptive XBP1 UPR arm, primary screen, cell-based, CHO-XBP1 luciferase reporter, luminescence, uHTS; IRE1-XBP1 UPR activation; percent of tunicamycin response, DMSO as zero; activation, % at 20 µM; 0.33% of 330,000 active; AID 463104, 2010;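 active = versus positive control, 20 µM dose yields 30% or more activation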
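assay system = CHO-XBP1 luciferase reporter cells | amount = 1000 cells/well | buffer or medium = F12 plus 10% FBS | compound dosing = single point, 20 µM final compound, 1% DMSO | incubation = 16-18 h cell attachment at 37 °C, then 6 h compound exposure | detection = Steady-Glo luminescence read | controls = tunicamycin 10 µg/mL and vehicle-only wells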
TMEM16A act – TMEM16A chloride channel activators or potentiators, primary screen, cell-based, HTS | HEK293 TMEM16A/YFP-H148Q/I152L, iodide quench fluorescence; hits give low values | B-score at 10 µM | AID 623877, 2012 | 0.3% of 340,000 active;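 active = fluorescence-ratio B-score plate-corrected deviation score at least 3 library SD below zero, with starting fluorescence score within 5 deviations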;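 also: channel opened by trigger with iodide after compound preincubation; score built on the fluorescence ratio of max minus min over baseline; more negative score means more quench and so TMEM16A activation or potentiation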
Large screens that a line does not name were inactive. In the library only some 4.2% were active in any assay of this set; here they are far more common.

COc1ccc(S(=O)(=O)N(C)C[C@H]2Oc3c(NS(=O)(=O)c4cn(C)cn4)cccc3C(=O)N([C@H](C)CO)C[C@@H]2C)cc1	none (no result: Lipid droplet, CHOP inhibitor, ANO1 block)
CSCc1c(C(=O)Nc2ccccc2N2CCOCC2)oc2ccccc12	none (no result: Lipid droplet, CHOP inhibitor, ANO1 block)
O=C(NCC(=O)N(c1ccccc1)C(C(=O)NC1CCCCC1)c1cccnc1)c1cccs1 (centres undefined)	CHOP inhibitor 86
COc1ccc(-c2cc(-c3ccc(F)cc3)nc(N3CCN(C)CC3)n2)cc1	CHOP inhibitor 87 (no result: Lipid droplet)
CC1(C)CC(=O)C(C=NCC2CCCO2)=C(O)C1 (centres undefined)	none (no result: Lipid droplet)
O=C(NC1CCCCC1)C(c1cccnc1)N(C(=O)CCl)c1ccc(F)cc1 (centres undefined)	Lipid droplet inconclusive, CHOP inhibitor 88 (no result: UPR CHOP act, XBP1 UPR activ)
O=c1c2ccccc2nc2n1-c1ccccc1CCC2	none
Cc1nn(CC(=O)Nc2sc3c(c2C#N)CCC(C(C)(C)C)C3)c(C)c1[N+](=O)[O-] (centres undefined)	CHOP inhibitor 88.7 (no result: Lipid droplet)
COC(=O)CSc1nnc([C@H](Cc2ccccc2)NC(=O)OC(C)(C)C)o1	none (no result: Lipid droplet)
CC(=O)n1cc(N(C(=O)CCl)c2ccccc2)c2ccccc21	CHOP inhibitor 107
Cc1nc(NC(=O)c2ccc(F)cc2)sc1C(=O)Nc1ccc2c(c1)CCC2	CHOP inhibitor 82 (no result: Lipid droplet)
O=C(CCN1CCCC1=O)NC1CCCc2c1cnn2-c1ccc(F)cc1F (centres undefined)	none (no result: CHOP inhibitor)
Oc1ccccc1-c1nnc(COc2ccc(Cl)cc2Cl)o1	CHOP inhibitor 73
CN(CC(=O)Nc1ccc(F)c(F)c1F)c1cnccn1	CHOP inhibitor 74 (no result: Lipid droplet, TMEM16A act)
O=C(NCC1CCCO1)c1cccc(S(=O)(=O)N2CCCCC2)c1 (centres undefined)	none (no result: Lipid droplet, CHOP inhibitor, ANO1 block)
CC(C)(C)c1ccc(C(=O)c2c[nH]c(C(=O)NCc3cccs3)c2)cc1	TMEM16A act -8.1 (no result: Lipid droplet)
CC(Sc1nnc2ccccn12)C(N)=O (centres undefined)	none
COc1ccc(S(=O)(=O)N2CCOCC2)cc1NC(=O)COC(=O)c1oc2ccccc2c1C	none (no result: Lipid droplet, CHOP inhibitor, ANO1 block)
O=C(Nc1sc2c(c1C(=O)c1ccccc1)CCCC2)c1cccnc1	none
CCOC(=O)c1c(C)n(C(=O)c2ccco2)c(=O)n1C(=O)c1ccco1	CHOP inhibitor 85 (no result: Lipid droplet)
Cc1ccc(-c2csc(=Nc3cccnc3)n2CCCn2ccnc2)cc1C	ANO1 block 25
O=C(COc1ccc(Br)cc1)Nc1ccccc1N1CCCC1	CHOP inhibitor 70
CCCCn1c(=O)[nH]c(=O)c2c1nc(-c1ccc(OC)c(Br)c1)n2CC(C)C	none (no result: CHOP inhibitor)
O=C(Nc1ccc(-c2nc3ccccc3s2)c(O)c1)C1=COCCO1	CHOP inhibitor 72
CCCOc1ccc(CSc2nc3ccccc3[nH]2)cc1	CHOP inhibitor 75.9 (no result: Lipid droplet)
CCNS(=O)(=O)c1ccc(CCC(=O)Nc2ccc3c(c2)OCCO3)cc1	none (no result: CHOP inhibitor)
Cn1c(=O)c(C#N)c(-c2ccc(F)cc2)c2cc(C(=O)c3cc(Cl)cc(Cl)c3O)cnc21	ANO1 block 100
Cc1ccc(NC(=O)Nc2ccc3c(c2)N(C)C(=O)CS3)cc1C	CHOP inhibitor 73 (no result: Lipid droplet)
CCc1cc2cc(C)cc(C)c2nc1SCC(=O)N1CCCC1	CHOP inhibitor 87
O=C(Nc1ccccc1)/C(=C/c1ccc(O)cc1)NC(=O)c1ccco1	none (no result: CHOP inhibitor)
Fc1ccc(NC(=S)N/N=C/c2cccc(Br)c2)c(F)c1	CHOP inhibitor 95.2
Clc1ccc(Nc2ncnc3c2cnn3-c2ccccc2)cc1	none
CC(=O)c1sc2nc(-c3cccs3)ccc2c1N	none
Cc1cccc(NC(=O)C2C3CCC4C(CCC32)C4(Cl)Cl)c1 (centres undefined)	CHOP inhibitor 76
COc1ccc2c(c1)c1ncn(CCN3CCCCC3)c(=O)c1n2C	none
CCCCNC(=O)CCc1nc2cccnc2n1Cc1ccccc1	none (no result: CHOP inhibitor)
Nc1ccc(-c2nc3ccc(N)cc3o2)cc1	none (no result: Lipid droplet)
CC12CCC=CC1=C(C=O)C1C2CCC2(C)C(O)CCC12 (centres undefined)	none (no result: Lipid droplet, CHOP inhibitor, ANO1 block, UPR CHOP act, XBP1 UPR activ)
C=CCn1c(C)cc(-c2csc(NCC)n2)c1C	TMEM16A act -5.4
O=C(COC(=O)[C@@H]1CC(O)CN1S(=O)(=O)c1ccc2c(c1)OCCO2)Nc1cc(F)ccc1F (some centres undefined)	none (no result: Lipid droplet, CHOP inhibitor, ANO1 block)
CC(=O)/C(=C\N(C)C)Sc1ccc(Cl)cc1	none
CN1C(C(=O)NCc2cccc(Br)c2)CC2Cn3c(nc4cc(Cl)c(Cl)cc43)C21 (centres undefined)	TMEM16A act -4.8
CCOC(=O)c1cccnc1SCc1cc(=O)n2ccccc2n1	ANO1 block 25 (no result: Lipid droplet)
Cc1cc(C)cc(NC(=O)C2CCN(c3nccs3)CC2)c1	TMEM16A act -14 (no result: Lipid droplet)
Cc1nn(-c2ccccc2)c(Cl)c1C(=O)N1CCN(c2ncnc3c2cnn3-c2ccccc2)CC1	CHOP inhibitor 92, ANO1 block 25 (no result: Lipid droplet)
CC(C)Cn1c(N)c(C(=O)COC(=O)C2CC(=O)N(Cc3ccccc3Cl)C2)c(=O)n(C)c1=O (centres undefined)	TMEM16A act -4.62
COc1ccc(S(=O)(=O)NCC2CCCN(C(=O)CCSC)C2)cc1 (centres undefined)	none (no result: CHOP inhibitor)
COc1ccc(C(=O)Nc2nnc(-c3cccs3)s2)cc1	CHOP inhibitor 70
C[C@H](CO)N1C[C@H](C)[C@@H](CN(C)S(=O)(=O)c2ccccc2)Oc2c(NC(=O)Nc3ccc4c(c3)OCO4)cccc2C1=O	none (no result: Lipid droplet, CHOP inhibitor, ANO1 block)
